# In ChEMBL document CHEMBL1932969, “Acyl derivatives of boswellic acids as inhibitors of NF-κB and STATs” (Bioorg Med Chem Lett, 2012):
# Tests used:
# Format in all cases: functional
# HEp-2 = experiment: Anticancer activity against human Hep2 cells assessed as growth inhibition at 50 uM after 48 hrs by SRB assay; settings: HEp-2, 48 h, read-out: GI
# Method in brief: (§1)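 Cells exposed to test compounds at 50 µM for 48 h. Read-out is percent growth inhibition, with SEM given. 5-Fluorouracil and adriamycin serve as reference agents.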
# PC-3 = experiment: Anticancer activity against human PC3 cells assessed as growth inhibition at 50 uM after 48 hrs by SRB assay; settings: PC-3, 48 h, read-out: GI; method in brief: as §1
# DU-145 = experiment: Anticancer activity against human DU145 cells assessed as growth inhibition at 50 uM after 48 hrs by SRB assay; settings: DU-145, 48 h, read-out: GI; method in brief: as §1
# HT-29 = experiment: Anticancer activity against human HT-29 cells assessed as growth inhibition at 50 uM after 48 hrs by SRB assay; settings: HT-29, 48 h, read-out: GI; method in brief: as §1
# SW-620 = experiment: Anticancer activity against human SW620 cells assessed as growth inhibition at 50 uM after 48 hrs by SRB assay; settings: SW-620, 48 h, read-out: GI; method in brief: as §1
# COLO 205 = experiment: Anticancer activity against human COLO205 cells assessed as growth inhibition at 50 uM after 48 hrs by SRB assay; settings: COLO 205, 48 h, read-out: GI; method in brief: as §1
Structure (SMILES),inhibition of growth at 50 µM (HEp-2) [%],inhibition of growth at 50 µM (PC-3) [%],inhibition of growth at 50 µM (DU-145) [%],inhibition of growth at 50 µM (HT-29) [%],inhibition of growth at 50 µM (SW-620) [%],inhibition of growth at 50 µM (COLO 205) [%]
C[C@H]1[C@H](C)CC[C@]2(C)CC[C@]3(C)C(=CC(=O)[C@@H]4[C@@]5(C)CC[C@@H](OC(=O)CCC(=O)O)[C@](C)(C(=O)O)[C@@H]5CC[C@]43C)[C@H]12,6,38,51,5,4,2
COC(=O)[C@@]1(C)C(=O)CC[C@]2(C)[C@H]3CC=C4[C@@H]5[C@@H](C)[C@H](C)CC[C@]5(C)CC[C@@]4(C)[C@]3(C)CC[C@@H]12,7,44,50,33,34,34
C[C@H]1[C@H](C)CC[C@]2(C)CC[C@]3(C)C(=CC(=O)[C@@H]4[C@@]5(C)CC[C@@H](OC=O)[C@](C)(C(=O)O)[C@@H]5CC[C@]43C)[C@H]12,54,95,83,63,69,73
CC(=O)O[C@@H]1CC[C@@]2(C)[C@@H](CC[C@]3(C)[C@@H]2CC=C2[C@@H]4[C@@H](C)[C@H](C)CC[C@]4(C)CC[C@]23C)[C@@]1(C)C(=O)O,85,44,3,93,93,91
C[C@H]1[C@H](C)CC[C@]2(C)CC[C@]3(C)C(=CC[C@@H]4[C@@]5(C)CC[C@@H](OC(=O)CCC(=O)O)[C@](C)(C(=O)O)[C@@H]5CC[C@]43C)[C@H]12,55,90,93,72,67,88
CC(=O)O[C@H]1CC[C@@]2(C)[C@@H](CC[C@]3(C)[C@@H]2CC=C2[C@@H]4[C@@H](C)[C@H](C)CC[C@]4(C)CC[C@]23C)[C@@]1(C)C(=O)O,42,56,87,31,35,32
COC(=O)[C@@]1(C)[C@H](O)CC[C@@]2(C)[C@H]1CC[C@]1(C)[C@@H]2C(=O)C=C2[C@@H]3[C@@H](C)[C@H](C)CC[C@]3(C)CC[C@]21C,50,87,65,67,67,70
C[C@H]1[C@H](C)CC[C@]2(C)CC[C@]3(C)C(=CC(=O)[C@@H]4[C@@]5(C)CC[C@H](O)[C@](C)(C(=O)O)[C@@H]5CC[C@]43C)[C@H]12,51,70,84,44,45,49
CO[C@@]12[C@H](COC(N)=O)C3=C(C(=O)C(C)=C(N)C3=O)N1C[C@@H]1N[C@@H]12 [MITOMYCIN],58,55,48,60,55,43
CC(=O)O[C@H]1CC[C@@]2(C)[C@@H](CC[C@]3(C)[C@@H]2C(=O)C=C2[C@@H]4[C@@H](C)[C@H](C)CC[C@]4(C)CC[C@]23C)[C@@]1(C)C(=O)O,47,62,83,44,44,54
CCCC(=O)O[C@H]1CC[C@@]2(C)[C@@H](CC[C@]3(C)[C@@H]2CC=C2[C@@H]4[C@@H](C)[C@H](C)CC[C@]4(C)CC[C@]23C)[C@@]1(C)C(=O)O,63,83,89,57,79,67
COC(=O)[C@]1(C)[C@@H]2CC[C@]3(C)[C@H](CC=C4[C@@H]5[C@@H](C)[C@H](C)CC[C@]5(C)CC[C@]43C)[C@@]2(C)CC[C@@H]1O,0,7,3,5,9,22
COC(=O)[C@]1(C)[C@@H]2CC[C@]3(C)[C@H](C(=O)C=C4[C@@H]5[C@@H](C)[C@H](C)CC[C@]5(C)CC[C@]43C)[C@@]2(C)CC[C@@H]1O,0,5,4,8,10,21
CC(=O)O[C@@H]1CC[C@@]2(C)[C@@H](CC[C@]3(C)[C@@H]2C(=O)C=C2[C@@H]4[C@@H](C)[C@H](C)CC[C@]4(C)CC[C@]23C)[C@@]1(C)C(=O)O [AKBA],59,76,85,88,88,85
C[C@H]1[C@H](C)CC[C@]2(C)CC[C@]3(C)C(=CC[C@@H]4[C@@]5(C)CC[C@@H](OC=O)[C@](C)(C(=O)O)[C@@H]5CC[C@]43C)[C@H]12,72,95,90,76,87,90
COc1cccc2c1C(=O)c1c(O)c3c(c(O)c1C2=O)C[C@@](O)(C(=O)CO)C[C@@H]3O[C@H]1C[C@H](N)[C@H](O)[C@H](C)O1 [DOXORUBICIN],64,86,90,88,72,81
COC(=O)[C@@]1(C)[C@H](O)CC[C@@]2(C)[C@H]1CC[C@]1(C)[C@@H]2CC=C2[C@@H]3[C@@H](C)[C@H](C)CC[C@]3(C)CC[C@]21C,26,54,85,35,46,43
C[C@H]1[C@H](C)CC[C@]2(C)CC[C@]3(C)C(=CC(=O)[C@@H]4[C@@]5(C)CC[C@H](OC(=O)CCC(=O)O)[C@](C)(C(=O)O)[C@@H]5CC[C@]43C)[C@H]12,19,62,83,17,4,28
CCCC(=O)O[C@H]1CC[C@@]2(C)[C@@H](CC[C@]3(C)[C@@H]2C(=O)C=C2[C@@H]4[C@@H](C)[C@H](C)CC[C@]4(C)CC[C@]23C)[C@@]1(C)C(=O)O,66,94,92,62,79,91
CCC(=O)O[C@H]1CC[C@@]2(C)[C@@H](CC[C@]3(C)[C@@H]2C(=O)C=C2[C@@H]4[C@@H](C)[C@H](C)CC[C@]4(C)CC[C@]23C)[C@@]1(C)C(=O)O,63,96,89,64,72,83
C[C@H]1[C@H](C)CC[C@]2(C)CC[C@]3(C)C(=CC[C@@H]4[C@@]5(C)CC[C@H](O)[C@](C)(C(=O)O)[C@@H]5CC[C@]43C)[C@H]12,69,72,89,70,63,81
C[C@H]1[C@H](C)CC[C@]2(C)CC[C@]3(C)C(=CC(=O)[C@@H]4[C@@]5(C)CC[C@@H](O)[C@](C)(C(=O)O)[C@@H]5CC[C@]43C)[C@H]12 [11-KETO BOSWELLIC ACID],35,100,95,39,28,52
O=c1[nH]cc(F)c(=O)[nH]1 [FLUOROURACIL],29,16,35,41,44,29
C[C@H]1[C@H](C)CC[C@]2(C)CC[C@]3(C)C(=CC[C@@H]4[C@@]5(C)CC[C@H](OC(=O)CCC(=O)O)[C@](C)(C(=O)O)[C@@H]5CC[C@]43C)[C@H]12,11,35,48,13,5,19
